Paper PMC8693849 (RSC Advances, 2021)
Values after ≈ are worked out from the molar mass of the structure shown.

Assays:
S. pyogenes (ATCC 19615) = experiment: Agar diffusion method, zone of inhibition; type: cell-based, Streptococcus pyogenes; details: Streptococcus pyogenes, ATCC19615, 24 h, read-out: Diameter of zone inhibition
[1] = tested on: P. phaseolicola (GSPB 2828); experiment: Agar diffusion method, zone of inhibition; type: cell-based, Pseudomonas phaseolicola; details: Pseudomonas, 24 h, read-out: Diameter of zone inhibition
Procedure, shortened: (§1)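 Bacterial strains were tested by agar diffusion on nutrient agar (peptone 5 and meat extract 3 g L⁻¹ in distilled water, pH 7.0, 2% agar, autoclaved 121 °C for 20 min). Each test compound (1 mg) was dissolved in 1 mL DMSO and made up to 10 mL with sterile water (100 μg mL⁻¹ stock). The solution was placed in the agar, and inhibition zones were measured after 24 h incubation. Values are the mean of triplicate readings.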

P. fluorescens (S 97) = experiment: Agar diffusion method, zone of inhibition; type: cell-based, Pseudomonas fluorescens; details: Pseudomonas fluorescens, 24 h, read-out: Diameter of zone inhibition
Procedure, shortened: as §1

C. albicans = experiment: Agar diffusion method, zone of inhibition; type: cell-based, Candida albicans; details: Candida albicans, 24 h, read-out: Diameter of zone inhibition
Procedure, shortened: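 For agar diffusion against C. albicans, each test compound (1 mg) was dissolved in 1 mL DMSO and diluted to 10 mL with sterile water (100 μg mL⁻¹ stock). The solution was placed in the agar, and the inhibition zone diameter was read after 24 h. Values are the average of triplicate readings.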

[2] = tested on: K. pneumoniae (MDR clinical isolate); experiment: Zone of inhibition against MDR clinical isolate; type: cell-based; details: Klebsiella pneumoniae, read-out: Diameter of zone inhibition
[3] = tested on: MRSA1 (methicillin resistant S. aureus); experiment: Zone of inhibition against MDR clinical isolate; type: cell-based; details: Staphylococcus aureus, read-out: Diameter of zone inhibition
[4] = tested on: MRSA1 (methicillin resistant S. aureus); experiment: Minimal inhibitory concentration; type: cell-based; details: for SI (selectivity index, CC50/MIC): MRSA1 vs VERO cells
Procedure, shortened: (§2)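 Broth microdilution against MDR clinical isolates: 80 μl Mueller–Hinton broth plus 20 μl tween 80 received 100 μl test compound, then two-fold serial dilution. Each well was inoculated with 100 μl of 0.5 McFarland suspension ([…]) and incubated covered at 35 ± 2 °C for 24 h. MIC is the lowest concentration inhibiting growth.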

Gram-positive bacteria = experiment: Agar diffusion method; type: cell-based, S. aureus (ATCC 25923) and S. pyogenes (ATCC 19615); details: summary of Table 1
Procedure, shortened: as §1

S. aureus (ATCC 25923) = experiment: Agar diffusion method, zone of inhibition; type: cell-based, Staphylococcus aureus; details: Staphylococcus aureus, ATCC25923, 24 h, read-out: Diameter of zone inhibition
Procedure, shortened: as §1

[5] = tested on: K. pneumoniae (MDR clinical isolate); experiment: Minimal inhibitory concentration; type: cell-based; details: for SI (selectivity index, CC50/MIC): K. pneumoniae vs VERO cells; for MIC: K. pneumoniae, Table 4
Procedure, shortened: as §2

Gram-negative bacteria = experiment: Agar diffusion method; type: cell-based, P. phaseolicola (GSPB 2828) and P. fluorescens (S 97); details: summary of Table 1
Procedure, shortened: as §1

[6] = tested on: MRSA1 (methicillin resistant S. aureus); experiment: Minimum bactericidal concentration; type: cell-based; details: MRSA; >4 = bacteriostatic

N#Cc1c(-c2ccc(Cl)cc2)nc2n(c1=O)NC(c1ccccc1O)N2C(Cc1c[nH]c2ccccc12)C(=O)O (centres unmarked) [Compound 9c, 2-(5-(4-Chlorophenyl)-6-cyano-2-(2-hydroxyphenyl)-7-oxo-1,2-dihydro-[1,2,4]triazolo[1,5-a]pyrimidin-3(7H)-yl)-3-(1H-indol-3-yl)propanoic acid]
zone of inhibition at 10 µg/mL (S. pyogenes (ATCC 19615)): 19 mm | zone of inhibition at 10 µg/mL [1]: 10 mm | zone of inhibition at 15 µg/mL [1]: 22 mm | zone of inhibition at 10 µg/mL (P. fluorescens (S 97)): 11 mm | zone of inhibition at 15 µg/mL (P. fluorescens (S 97)): 20 mm | zone of inhibition at 10 µg/mL (C. albicans): 9 mm | zone of inhibition at 15 µg/mL (C. albicans): 11 mm | zone of inhibition at 15 µg/mL [2]: 13 mm | zone of inhibition at 15 µg/mL [3]: 27 mm | MIC ([4]; MRSA1, Table 4): 25 µg/mL (≈ 45.2 µM) | SI (selectivity index, CC50/MIC) [4]: 10 | MIC ([4]; Staphylococcus aureus): 25 µg/mL (≈ 45.2 µM) | Activity against Gram-positive bacteria (Gram-positive bacteria): active

CC(C(=O)O)N1c2nc(-c3ccc(Cl)cc3)c(C#N)c(=O)n2NC1(C)c1ccccc1O (centres unmarked) [Compound 9b, 2-(5-(4-Chlorophenyl)-6-cyano-2-(2-hydroxyphenyl)-2-methyl-7-oxo-1,2-dihydro-[1,2,4]triazolo[1,5-a]pyrimidin-3(7H)-yl)propanoic acid]
zone of inhibition at 10 µg/mL (S. aureus (ATCC 25923)): 15 mm | zone of inhibition at 15 µg/mL (S. aureus (ATCC 25923)): 26 mm | zone of inhibition at 15 µg/mL (S. pyogenes (ATCC 19615)): 25 mm | zone of inhibition at 10 µg/mL [1]: 19 mm | zone of inhibition at 15 µg/mL (P. fluorescens (S 97)): 28 mm | zone of inhibition at 10 µg/mL (C. albicans): 6 mm | zone of inhibition at 15 µg/mL (C. albicans): 8 mm | zone of inhibition at 15 µg/mL [2]: 29 mm | zone of inhibition at 15 µg/mL [3]: 7 mm | SI (selectivity index, CC50/MIC) [5]: 10 | MIC [5]: 25 µg/mL (≈ 55.3 µM) | Activity against Gram-negative bacteria (Gram-negative bacteria): active

CC(=O)C1=C(C)N2NC(C)(c3ccccc3O)N(C(Cc3c[nH]c4ccccc34)C(=O)O)C2=NC1c1ccc(Cl)cc1 (centres unmarked) [Compound 2d, 2-(6-Acetyl-5-(4-chlorophenyl)-2-(2-hydroxyphenyl)-2,7-dimethyl-1,2-dihydro-[1,2,4]triazolo[1,5-a]pyrimidin-3(5H)-yl)-3-(1H-indol-3-yl)propanoic acid]
zone of inhibition at 10 µg/mL (S. aureus (ATCC 25923)): 20 mm | zone of inhibition at 10 µg/mL (S. pyogenes (ATCC 19615)): 20 mm | zone of inhibition at 10 µg/mL [1]: 12 mm | zone of inhibition at 15 µg/mL [1]: 22 mm | zone of inhibition at 10 µg/mL (C. albicans): 9 mm | zone of inhibition at 15 µg/mL (C. albicans): 12 mm | zone of inhibition at 15 µg/mL [2]: 6 mm | zone of inhibition at 15 µg/mL [3]: 28 mm | MIC ([4]; MRSA1, Table 4): 25 µg/mL (≈ 42.8 µM) | SI (selectivity index, CC50/MIC) [4]: 20 | MIC ([4]; Staphylococcus aureus): 25 µg/mL (≈ 42.8 µM) | Activity against Gram-positive bacteria (Gram-positive bacteria): active

CCOC(=O)C1=C(C)N2NC(c3ccccc3O)N(C(Cc3c[nH]c4ccccc34)C(=O)O)C2=NC1c1ccc(Cl)cc1 (centres unmarked) [Compound 3c, 2-(5-(4-Chlorophenyl)-6-(ethoxycarbonyl)-2-(2-hydroxyphenyl)-7-methyl-1,2-dihydro-[1,2,4]triazolo[1,5-a]pyrimidin-3(5H)-yl)-3-(1H-indol-3-yl)propanoic acid]
zone of inhibition at 10 µg/mL [1]: 10 mm | zone of inhibition at 10 µg/mL (P. fluorescens (S 97)): 8 mm | zone of inhibition at 15 µg/mL (P. fluorescens (S 97)): 23 mm | zone of inhibition at 10 µg/mL (C. albicans): 6 mm | zone of inhibition at 15 µg/mL (C. albicans): 7 mm | zone of inhibition at 15 µg/mL [2]: 9 mm | zone of inhibition at 15 µg/mL [3]: 24 mm | Activity against methicillin resistant S. aureus ([4]; MDR clinical isolate, Table 2): remarkable activity | MIC ([4]; MRSA1, Table 3): 12.5 µg/mL (≈ 20.8 µM) | SI (selectivity index, CC50/MIC) [4]: 20 | MIC ([4]; Staphylococcus aureus): 12.5 µg/mL (≈ 20.8 µM) | MIC index (MBC/MIC) [6]: > 4 | Activity against Gram-positive bacteria (Gram-positive bacteria): active

CC(C(=O)O)N1c2nc(-c3ccc(Cl)cc3)c(C#N)c(=O)n2NC1c1ccccc1O (centres unmarked) [Compound 9a, 2-(5-(4-Chlorophenyl)-6-cyano-2-(2-hydroxyphenyl)-7-oxo-1,2-dihydro-[1,2,4]triazolo[1,5-a]pyrimidin-3(7H)-yl)propanoic acid]
zone of inhibition at 15 µg/mL (S. aureus (ATCC 25923)): 26 mm | zone of inhibition at 10 µg/mL (S. pyogenes (ATCC 19615)): 12 mm | zone of inhibition at 15 µg/mL (S. pyogenes (ATCC 19615)): 27 mm | zone of inhibition at 15 µg/mL [1]: 30 mm | zone of inhibition at 15 µg/mL (P. fluorescens (S 97)): 30 mm | zone of inhibition at 10 µg/mL (C. albicans): 6 mm | zone of inhibition at 15 µg/mL (C. albicans): 9 mm | zone of inhibition at 15 µg/mL [2]: 27 mm | zone of inhibition at 15 µg/mL [3]: 5 mm | SI (selectivity index, CC50/MIC) [5]: 20 | MIC [5]: 25 µg/mL (≈ 57.1 µM) | Activity against Gram-negative bacteria (Gram-negative bacteria): active
